This is a sample that favours compounds with a hit; in the whole collection about 2.1% have one here.
MIN6 prolif-1 = inducers of MIN6 beta-cell proliferation, primary screen, ATP luminescence, uHTS; proliferation, % at 10 µM; MIN6 cells proliferation, ATPlite luminescence, 48 h; cells starved in 0.2% serum; 100% = growth in 10% serum; 330,000 tested, 0.29% active;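 active = compounds whose signal lies at least 3.5 SD above the mean of all wells on their plate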;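 note: 0% = DMSO-treated cells in low-serum medium and 100% = 10% serum control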
Cardio protect = cardioprotection against H2O2-induced cell death, primary screen, uHTS, H9c2 cells, ATPLite luminescence; H9c2 cardiomyocytes, H2O2 injury protection, 2 h; protection from H2O2 cell death, % at 20 µM; 360,000 tested, 0.63% active; AID 588492, 2011;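 active = compounds giving at least 50% protection of heart cells from peroxide-induced death in the single-dose screen, raw or plate-pattern-corrected value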;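 note: 0% = DMSO wells with peroxide and 100% = DMSO wells without peroxide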
CRFR2-BP ag = agonists of CRF-BP/CRF-R2 complex, primary screen, cell-based, HEK293, calcium dye fluorescence, uHTS; CRF-binding protein / CRF receptor 2 complex (human); calcium dye fluorescence (FLIPR); percent of saturating CRF peptide response; activation, % at 13.2 µM; 350,000 tested, 0.46% active; AID 588473, 2011;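 active = activation of at least 50%, plus an integration ratio under a set limit after plate pattern correction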;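 note: plate controls were neutral control wells without compound for no effect and CRF at EC100 for full effect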
CRFR2-BP antag = antagonists of CRF-BP/CRF-R2 complex, primary screen, cell-based, HEK293, calcium dye fluorescence, uHTS | CRF-induced calcium fluorescence | inhibition, % at 11.8 µM | 350,000 tested, 0.59% active;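 active = inhibition of the ligand-induced calcium signal above about 50% at the single tested concentration, limit read from the data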
UCH37 inh = inhibitors of human UCH37 deubiquitinase, primary screen, biochemical, Ub-AMC cleavage, fluorescence | Ubiquitin carboxyl-terminal hydrolase isozyme L5 (Homo sapiens), Q9Y5K5 | purified proteasome/UCH37 | inhibition, % (concentration not given with the values) | 330,000 tested, 0.33% active;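 active = mean inhibition over replicate wells above about 20%, limit read from the data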;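 note: 0% = compound-free wells with enzyme and 100% = wells lacking proteasome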
Target sequence (Q9Y5K5 whole entry, looked up): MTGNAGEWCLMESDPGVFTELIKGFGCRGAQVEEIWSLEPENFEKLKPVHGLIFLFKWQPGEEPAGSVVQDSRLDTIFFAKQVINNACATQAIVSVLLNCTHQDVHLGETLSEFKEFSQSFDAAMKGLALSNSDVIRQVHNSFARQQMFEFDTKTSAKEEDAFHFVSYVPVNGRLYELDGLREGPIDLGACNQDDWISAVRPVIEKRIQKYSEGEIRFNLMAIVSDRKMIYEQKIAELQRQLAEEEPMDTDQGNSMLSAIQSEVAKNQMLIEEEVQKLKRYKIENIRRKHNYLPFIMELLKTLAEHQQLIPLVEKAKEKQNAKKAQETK
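Reagent: Ub-AMC substrate; assay system: Proteasome-associated human UCH37 deubiquitinase; controls: no-proteasome and no-compound wells; read-out: % inhibition of Ub-AMC cleavage fluorescence; timing: 30 min preincubation with enzyme, 25 min cleavage at room temperature; signal: AMC fluorescence from Ub-AMC cleavage, excitation 355 nm, emission 460 nm; buffer or medium: Tris-HCl pH 7.4 plus ovalbumin, ATP-MgCl2, DTT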
hiPSC survival = enhancers of single-cell hiPSC survival, primary screen, ATPlite luminescence; survival enhancement, % at 20 µM; 100% = ROCK inhibitor wells, 0% = DMSO; 360,000 tested, 0.044% active; in the data active = survival enhancement above about 18%;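 note: cells exposed to compounds for 16 hours before the ATP read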
MIN6 prolif-2 = inducers of beta-cell proliferation in MIN6, confirmation, MIN6 cells, mouse | shares compounds with MIN6 prolif-1 | ATPlite luminescence, 48 h; cells kept in 0.2% serum; scaled between 0.2% and 10% serum | 920 tested, under 10 active | proliferation increase, % at 50 µM;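 active = proliferation increase above 40% at any of the four tested concentrations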
* = called active by the depositor; . = no result shown.

SMILES	MIN6 prolif-1	Cardio protect	CRFR2-BP ag	CRFR2-BP antag	UCH37 inh	hiPSC survival	MIN6 prolif-2
CC(=O)N1c2ccc(S(=O)(=O)N3CCCC3)cc2CC1C(=O)NC(C)C (stereo not drawn)	12.6*	-4.1	1.7	-12.2	-0.5	-0.5	1.3
Cc1cccc(N2CCN(C(=S)NC3CCCCC3)CC2)c1C	7.9*	-2.7	-0.4	1.3	1.8	-0.4	0.2
CCC(C)Oc1ccc(/C=C/c2[nH]c(=O)[nH]c(=O)c2[N+](=O)[O-])cc1OC (stereo not drawn)	-1.2	8.8	-1.1	-3.9	13.3	0.3	.
Cc1nc(N2CCc3ccccc3C2)[nH]c(=O)c1Cc1ccccc1	-1.7	-17.8	-5.6	-55.6	.	2.7	.
CC(=NNC(=O)c1c(Br)c(C)nn1C)c1ccc(NC(=O)c2ccoc2C)cc1	.	.	.	.	-55.4	.	.
C/C(=N\NC(=O)C1CC1)c1ccccc1O	11.3*	1.4	-2.3	6.3	.	-0.2	-2.5
Cc1ccc(C(C)C)c(OCC(=O)NN2C(=O)c3ccccc3C2=O)c1	-2.8	-3.0	-0.3	1.6	3.9	-0.2	.
Nc1ccc(S(=O)(=O)N2CCCc3ccccc32)cc1	13.6*	0.9	0.1	-0.9	5.1	1.0	-1.5
Cc1ccc(C(=O)N2CCN(Cc3nc4sc5c(c4c(=O)[nH]3)CCCC5)CC2)cc1	-2.4	4.8	-0.6	-36.2	3.8	0.0	.
CC(=NNC(=O)c1cc2ccccc2cc1O)c1cccs1	.	.	.	.	2.9	.	.
Cc1cc(C)n(C(=O)COc2ccc([N+](=O)[O-])cc2)n1	5.3*	4.0	-5.0	7.4	-0.3	-0.2	3.9
O=C(NNC(=O)c1ccccc1O)c1ccc(NS(=O)(=O)c2ccc(F)c(F)c2)cc1	-3.1	21.9	-0.5	-2.6	-0.1	-0.3	.
Nc1nonc1-n1nnc(C(=O)NN=Cc2ccccc2Cl)c1CSc1ccccc1	.	.	.	.	4.5	.	.
O=C(CCc1nc2ccccc2c(=O)[nH]1)NCc1ccccn1	-0.9	43.5	10.6	13.2	3.0	0.5	.
CC(=NNC(=O)c1nn(C)cc1Br)c1ccc(NC(=O)c2ccncc2)cc1	.	.	.	.	1.3	.	.
Cc1cnc(C(=O)OCC(=O)Nc2cc(-c3ccccc3)nn2-c2ccccc2)cn1	11.5*	-0.1	-0.9	5.3	.	0.6	-0.2
Cc1cc(C)nc(NS(=O)(=O)c2ccc(NC(=O)CCN3C(=O)c4ccccc4C3=O)cc2)n1	8.2*	19.1	-2.8	-0.9	2.9	-2.5	0.0
COCCCNC(=S)NN=Cc1ccc(N(C)C)cc1Cl	.	.	.	.	-33.3	.	.
CN(C)S(=O)(=O)c1cccc(NC(=O)COC(=O)CCc2nc3ccccc3s2)c1	6.7*	-2.1	-0.8	5.0	-1.2	-0.1	5.2
O=C(NC(Nc1nc2ccc([N+](=O)[O-])cc2s1)(C(F)(F)F)C(F)(F)F)c1ccccc1Cl	-6.2	-15.4	25.3	8.2	4.4	3.6	.
CCCOP(=O)(c1ccc(N(C)C)cc1)C(Nc1ccccc1)c1ccc(C)cc1 (stereo not drawn)	-3.9	-7.1	0.6	-1.9	5.7	-0.3	.
S=C1NCCc2ccccc2C1c1ccccc1Cl (stereo not drawn)	5.3*	5.5	0.9	20.9	-0.7	-3.1	-6.4
C=CCNC(=O)c1c2c(nc3ccccc13)-c1ccccc1CC2	7.0*	2.3	-1.0	1.4	-28.6	1.0	-3.8
Cc1ccc(N(CC(=O)NCc2ccccn2)S(=O)(=O)c2ccccc2)cc1C	9.0*	-2.8	1.8	-8.2	0.0	0.0	2.3
COc1ccccc1NC(=O)N1CCN(c2ccccc2F)CC1	7.3*	0.6	-0.6	-6.8	1.3	-3.4	0.5
COc1cccc(-c2cnc3c(NC(C)=O)cc(-c4ccc(OC)c(OC)c4)cn23)c1	.	25.8	.	.	.	-0.8	.
c1ccc(Cn2nnnc2CN2CCCC2)cc1	4.8*	0.5	-0.9	6.4	3.7	2.3	1.7
CCOc1cc(N2CCOCC2)c(OCC)cc1NC(=O)c1cnccn1	9.3*	4.2	-1.5	15.2	4.5	0.5	3.2
